The source made the active and inactive calls. No cut-off for these calls is given here.
How the values were obtained:
Platelet [1] = assay: Inhibition of thrombin-induced rabbit platelet aggregation compound pre-incubated in rabbit liver microsomal suspension; type: functional, microsomes, Microsome; conditions: Oryctolagus cuniculus
Outline: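 Each compound was first incubated in rabbit liver microsomal suspension, then tested in rabbit platelet aggregation induced by thrombin. IC50 is the concentration giving half-maximal inhibition of aggregation. Mean ± SD of six independent experiments.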

Platelet [2] = assay: Inhibition of ADP-induced rabbit platelet aggregation compound pre-incubated in rabbit liver microsomal suspension; type: functional, microsomes, Microsome; conditions: Oryctolagus cuniculus
Outline: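 Before the in vitro assay, prodrugs were incubated in rabbit liver microsomal suspension. Rabbit platelet aggregation was then induced with ADP. IC50 is the drug concentration giving half-maximal inhibition of aggregation. Mean ± SD from six independent experiments.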

Rattus norvegicus = assay: Antithrombotic activity in intragastrically dosed rat venous thrombosis model; type: functional; conditions: po
Outline: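 Reyers rat venous thrombosis model with intragastric dosing over 0.1–20 mg/kg, and a vehicle-treated control group. Read-out is dry clot weight. Eight animals per group, mean ± SD. ED50 is taken from the dose–response curve of clot weight against log dose (μmol/kg).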

Prothrombin = Prothrombin (Homo sapiens, UniProt P00734); assay: Binding affinity to human thrombin

Row | SMILES | IC50 (Platelet [1]) | further results
1 | COC(=O)/C=C/c1ccc(OC(=O)CCN(C(=O)c2ccc3c(c2)nc(CNc2ccc(/C(N)=N\C(=O)OC)cc2)n3C)c2ccccn2)c(OC)c1 | 0.841 µM | 
2 | COC(=O)/C=C/c1ccc(OC(=O)CCN(C(=O)c2ccc3c(c2)nc(CNc2ccc(/C(N)=N\C(=O)OC(C)C)cc2)n3C)c2ccccn2)c(OC)c1 | 0.784 µM | 
3 | COc1cc(/C=C/C(=O)O)ccc1O [FERULATE] |  | IC50 (Platelet [2]): 2700 µM
4 | COC(=O)/C=C/c1ccc(OC(=O)CCN(C(=O)c2ccc3c(c2)nc(CNc2ccc(/C(N)=N\C(=O)OCc4ccccc4)cc2)n3C)c2ccccn2)c(OC)c1 | 0.687 µM | 

Further lines, with some results ahead:

Row | IC50 (Platelet [1]) | SMILES | further results
5 | 0.29 µM | CCCCCCOC(=O)/N=C(/N)c1ccc(NCc2nc3cc(C(=O)N(CCC(=O)Oc4ccc(/C=C/C(=O)OC)cc4OC)c4ccccn4)ccc3n2C)cc1 | IC50 (Platelet [2]): 5800 µM; ED50 (Rattus norvegicus): 3.7 µmol/kg
6 | 0.453 µM | CCOC(=O)/N=C(/N)c1ccc(NCc2nc3cc(C(=O)N(CCC(=O)Oc4ccc(/C=C/C(=O)OC)cc4OC)c4ccccn4)ccc3n2C)cc1 | 
7 | 0.337 µM | CCCCCCOC(=O)NC(=N)c1ccc(NCc2nc3cc(C(=O)N(CCC(=O)OCC)c4ccccn4)ccc3n2C)cc1 [DABIGATRAN ETEXILATE] | Ki (Prothrombin): 0.0045 µM; inhibition (Platelet [2]; Microsome): inactive; ED50 (Rattus norvegicus): 7.8 µmol/kg
8 | 0.206 µM | CCCCCOC(=O)/N=C(/N)c1ccc(NCc2nc3cc(C(=O)N(CCC(=O)Oc4ccc(/C=C/C(=O)OC)cc4OC)c4ccccn4)ccc3n2C)cc1 | 
9 | 0.607 µM | COC(=O)/C=C/c1ccc(OC(=O)CCN(C(=O)c2ccc3c(c2)nc(CNc2ccc(/C(N)=N\C(=O)OC(C)(C)C)cc2)n3C)c2ccccn2)c(OC)c1 | 

— ChEMBL document CHEMBL2346620, “Design, synthesis and antithrombotic evaluation of novel dabigatran prodrugs containing methyl ferulate” (Bioorg Med Chem Lett, 2013)
